ChEMBL document CHEMBL4251609, “Substrate-derived triazolo- and azapeptides as inhibitors of cathepsins K and S” (Eur J Med Chem, 2018)
pKi: −log10 of the molar value. One block for each molecule: values may come before it. The source made the active and inactive calls. The calls are words filed in the database; no cut-off is given here.

How the values were obtained:
[1] = target: T1, Cathepsin K (Homo sapiens) (UniProt P43235); assay: Inhibition of human cathepsin K […] activity assessed as normalized bradykinin equivalents ratio at 1 uM pre-incubated for 15 mins before bradykinin substrate addition by competitive enzyme immunoassay (reference value: <0.5%); design: scale not given: the % may be the effect or the level left
T1 sequence (whole entry): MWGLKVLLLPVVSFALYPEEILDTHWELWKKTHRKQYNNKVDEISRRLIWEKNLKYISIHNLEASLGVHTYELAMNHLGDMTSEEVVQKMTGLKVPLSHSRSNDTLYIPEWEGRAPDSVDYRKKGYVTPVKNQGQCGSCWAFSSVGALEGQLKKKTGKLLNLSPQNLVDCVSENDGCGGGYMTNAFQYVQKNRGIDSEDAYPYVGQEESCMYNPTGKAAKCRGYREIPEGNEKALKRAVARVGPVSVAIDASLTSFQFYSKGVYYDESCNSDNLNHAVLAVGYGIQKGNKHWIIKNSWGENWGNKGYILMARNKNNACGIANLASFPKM

[2] = target: T1, Cathepsin K (Homo sapiens); assay: Inhibition of human cathepsin K […] activity assessed as normalized bradykinin equivalents ratio at 1 uM pre-incubated for 15 mins before kallidin substrate addition by competitive enzyme immunoassay (reference value: <0.5%); design: scale not given: the % may be the effect or the level left
Trypsin (Homo sapiens) = Trypsin (Homo sapiens) (UniProt P07477+P07478+P35030); assay: Inhibition of trypsin (unknown origin) incubated for 30 mins using Abz-Thr-Pro-Arg-Ser-Ala-Leu-Gln-EDDnp substrate; type: protein assay
Homo sapiens = organism: Homo sapiens; assay: Inhibition of chymotrypsin (unknown origin) incubated for 30 mins using Abz-Thr-Pro-Phe-Ser-Gly-Gln-EDDnp substrate
[3] = target: T2, Neutrophil elastase (Homo sapiens) (UniProt P08246); assay: Inhibition of human neutrophil elastase incubated for 30 mins using Abz-Ala-Pro-Glu-Glu-Ile-Met-Arg-Arg-Gln-(3-NO2-Tyr) substrate
T2 sequence (whole entry): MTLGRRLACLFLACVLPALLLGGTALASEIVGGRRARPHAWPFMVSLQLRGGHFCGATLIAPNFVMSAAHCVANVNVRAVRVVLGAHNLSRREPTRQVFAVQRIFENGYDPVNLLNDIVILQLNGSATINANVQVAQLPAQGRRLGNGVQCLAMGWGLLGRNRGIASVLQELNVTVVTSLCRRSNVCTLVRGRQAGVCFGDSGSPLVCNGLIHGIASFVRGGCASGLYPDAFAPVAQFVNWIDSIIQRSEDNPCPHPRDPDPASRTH

[4] = target: 72 kDa type IV collagenase (Homo sapiens) (UniProt P08253); assay: Inhibition of human recombinant MMP-2 expressed in CHO cells incubated for 30 mins by Mca-Arg-Pro-Pro-Gly-Phe-Ser-Ala-Phe-Lys(Dnp) substrate; type: cell-based
Chain of 72 kDa type IV collagenase (Homo sapiens) (P08253 110-660 limits assumed): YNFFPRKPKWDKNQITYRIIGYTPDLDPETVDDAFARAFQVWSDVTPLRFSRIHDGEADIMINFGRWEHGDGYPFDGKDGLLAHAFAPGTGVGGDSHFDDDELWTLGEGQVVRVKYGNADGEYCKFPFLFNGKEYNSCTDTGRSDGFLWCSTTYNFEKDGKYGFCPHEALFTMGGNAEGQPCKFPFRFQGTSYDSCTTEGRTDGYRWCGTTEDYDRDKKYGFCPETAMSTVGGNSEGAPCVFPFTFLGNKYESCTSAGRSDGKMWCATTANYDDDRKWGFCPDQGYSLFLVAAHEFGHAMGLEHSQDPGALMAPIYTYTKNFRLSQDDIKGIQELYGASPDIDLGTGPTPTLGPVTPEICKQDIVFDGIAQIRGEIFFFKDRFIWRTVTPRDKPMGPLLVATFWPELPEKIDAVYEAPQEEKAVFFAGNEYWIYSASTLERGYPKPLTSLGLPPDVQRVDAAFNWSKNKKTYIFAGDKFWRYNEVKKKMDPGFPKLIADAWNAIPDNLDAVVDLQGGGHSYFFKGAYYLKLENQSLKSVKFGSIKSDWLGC

[5] = target: Cathepsin D (Homo sapiens) (UniProt P07339); assay: Inhibition of human cathepsin D incubated for 30 mins using Mca-Gly-Lys-Pro-Ile-Leu-Phe-Phe-Arg-Leu-Lys(Dnp)-D-Arg-NH2 substrate
Chain of Cathepsin D (Homo sapiens) (P07339 65-162 limits assumed): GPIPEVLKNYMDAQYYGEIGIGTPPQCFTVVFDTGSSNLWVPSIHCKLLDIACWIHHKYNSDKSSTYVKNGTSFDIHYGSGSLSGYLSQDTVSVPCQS
Chain of Cathepsin D (Homo sapiens) (P07339 169-412 limits assumed): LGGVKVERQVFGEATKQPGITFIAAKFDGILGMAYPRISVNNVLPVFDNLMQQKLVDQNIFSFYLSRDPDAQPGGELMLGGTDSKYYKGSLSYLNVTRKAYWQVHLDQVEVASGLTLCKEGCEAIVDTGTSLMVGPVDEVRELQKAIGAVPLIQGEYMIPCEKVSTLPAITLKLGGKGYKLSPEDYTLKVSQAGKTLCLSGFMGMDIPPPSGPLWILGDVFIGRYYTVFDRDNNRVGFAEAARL

[6] = target: T3, Pro-cathepsin H (Homo sapiens) (UniProt P09668); assay: Inhibition of human cathepsin H using fluorogenic AMC-derived peptide substrate assessed as reduction in residual activity preincubated for 30 mins followed by substrate addition
T3 sequence (whole entry): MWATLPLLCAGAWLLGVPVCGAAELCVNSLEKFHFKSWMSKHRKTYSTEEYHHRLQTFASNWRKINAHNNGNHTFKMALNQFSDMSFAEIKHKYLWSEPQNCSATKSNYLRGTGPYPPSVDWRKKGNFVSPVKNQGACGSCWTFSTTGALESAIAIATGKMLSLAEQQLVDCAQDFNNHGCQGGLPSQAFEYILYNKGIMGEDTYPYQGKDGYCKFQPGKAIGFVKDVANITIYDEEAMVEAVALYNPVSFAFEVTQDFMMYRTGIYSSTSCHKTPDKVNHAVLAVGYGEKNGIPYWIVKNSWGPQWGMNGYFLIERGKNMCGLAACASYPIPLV

[7] = target: Cathepsin B (Homo sapiens) (UniProt P07858); assay: Inhibition of human cathepsin B
[8] = target: T1, Cathepsin K (Homo sapiens); assay: Inhibition of human cathepsin K using fluorogenic AMC-derived peptide substrate assessed as reduction in residual activity preincubated for 30 mins followed by substrate addition
Procathepsin L [9] = target: T4, Procathepsin L (Homo sapiens, UniProt P07711); assay: Inhibition of human cathepsin L using fluorogenic AMC-derived peptide substrate assessed as reduction in residual activity preincubated for 30 mins followed by substrate addition
Target sequence in this assay (P07711 114-333 limits assumed): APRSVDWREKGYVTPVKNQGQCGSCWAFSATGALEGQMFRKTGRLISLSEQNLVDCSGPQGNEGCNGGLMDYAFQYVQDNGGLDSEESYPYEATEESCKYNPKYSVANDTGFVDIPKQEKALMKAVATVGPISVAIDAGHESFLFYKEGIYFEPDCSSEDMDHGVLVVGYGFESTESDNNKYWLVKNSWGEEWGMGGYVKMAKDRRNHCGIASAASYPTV

Cathepsin S [10] = target: T5, Cathepsin S (Homo sapiens, UniProt P25774); assay: Reversible inhibition of human cathepsin S at 600 uM preincubated for 30 mins followed by Biot-(PEG)2-Ahx-LeuValGly-DMK addition measured after 1 hr by chemiluminescence assay
Target sequence in this assay (P25774 115-331 limits assumed): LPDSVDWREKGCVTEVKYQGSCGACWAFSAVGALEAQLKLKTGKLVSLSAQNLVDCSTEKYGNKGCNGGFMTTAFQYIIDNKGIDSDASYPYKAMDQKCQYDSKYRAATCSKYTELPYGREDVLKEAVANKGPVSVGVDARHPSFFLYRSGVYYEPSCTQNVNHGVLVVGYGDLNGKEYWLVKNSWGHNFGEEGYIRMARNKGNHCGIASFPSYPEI

Cathepsin S [11] = target: T5, Cathepsin S; assay: (§1) Reversible competitive inhibition of human cathepsin S using fluorogenic AMC-derived peptide substrate assessed as reduction in residual activity at pH 5.5 preincubated for 30 mins followed by substrate addition
Procedure, shortened: (§2)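 Ki values for cathepsin S determined at pH 5.5 and again at pH 7.4, a pH at which this enzyme stays stable and active, to compare the two conditions.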
Target sequence in this assay (P25774 115-331 limits assumed): as above

[12] = target: Cathepsin S (Mus musculus) (UniProt O70370); assay: Inhibition of cathepsin S in C57/Bl6 mouse spleen lysate using Z-Val-Leu-Arg-AMC as substrate at 10 uM preincubated for 30 mins followed by substrate addition; type: subcellular
Cathepsin S [13] = target: T5, Cathepsin S; assay: Reversible inhibition of human cathepsin S at 600 uM in presence of excess Z-LR-AMC
Target sequence in this assay (P25774 115-331 limits assumed): as above

[14] = target: Cathepsin B (Mus musculus) (UniProt P10605); assay: Inhibition of cathepsin B in C57/Bl6 mouse spleen lysate using Z-Arg-Arg-AMC as substrate at 10 uM preincubated for 30 mins followed by substrate addition; type: subcellular
Chain of Cathepsin B (Mus musculus) (P10605 80-333 limits assumed): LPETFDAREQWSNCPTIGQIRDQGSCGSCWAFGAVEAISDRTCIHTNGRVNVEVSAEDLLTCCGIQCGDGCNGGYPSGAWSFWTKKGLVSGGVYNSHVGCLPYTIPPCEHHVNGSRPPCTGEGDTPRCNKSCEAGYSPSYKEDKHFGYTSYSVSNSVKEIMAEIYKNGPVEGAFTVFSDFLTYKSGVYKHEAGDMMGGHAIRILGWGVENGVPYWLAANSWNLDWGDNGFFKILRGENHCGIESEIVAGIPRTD

Cathepsin S [15] = target: T5, Cathepsin S; assay: as §1; conditions: read-out: Ki; procedure, shortened: as §2
Target sequence in this assay (P25774 whole entry): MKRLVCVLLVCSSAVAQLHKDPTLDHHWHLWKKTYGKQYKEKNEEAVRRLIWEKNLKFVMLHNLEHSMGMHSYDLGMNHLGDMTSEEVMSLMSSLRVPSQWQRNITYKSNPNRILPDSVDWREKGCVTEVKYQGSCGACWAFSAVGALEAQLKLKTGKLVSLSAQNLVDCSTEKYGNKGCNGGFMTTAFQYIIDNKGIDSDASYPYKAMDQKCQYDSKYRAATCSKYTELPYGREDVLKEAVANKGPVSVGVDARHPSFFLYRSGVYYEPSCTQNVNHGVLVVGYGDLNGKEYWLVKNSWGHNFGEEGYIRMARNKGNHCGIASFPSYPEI

Cathepsin S [16] = target: T5, Cathepsin S; assay: Reversible competitive inhibition of human cathepsin S using fluorogenic AMC-derived peptide substrate assessed as reduction in residual activity at pH 7.4 preincubated for 30 mins followed by substrate addition; conditions: read-out: Ki; procedure, shortened: as §2
Target sequence in this assay (P25774 whole entry): as above

Cathepsin K [17] = target: T6, Cathepsin K (Homo sapiens, UniProt P43235); assay: Reversible competitive inhibition of human cathepsin K using fluorogenic AMC-derived peptide substrate assessed as reduction in residual activity preincubated for 30 mins followed by substrate addition
T6 sequence (P43235 whole entry): T1 sequence (whole entry)
Procedure, shortened: (§3)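 Inhibition constants (Ki) determined at pH 5.5, with reversibility and competitive mode also assessed.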

Procathepsin L [18] = target: T4, Procathepsin L; assay: Reversible competitive inhibition of human cathepsin L using fluorogenic AMC-derived peptide substrate assessed as reduction in residual activity preincubated for 30 mins followed by substrate addition; procedure, shortened: as §3
Target sequence in this assay (P07711 whole entry): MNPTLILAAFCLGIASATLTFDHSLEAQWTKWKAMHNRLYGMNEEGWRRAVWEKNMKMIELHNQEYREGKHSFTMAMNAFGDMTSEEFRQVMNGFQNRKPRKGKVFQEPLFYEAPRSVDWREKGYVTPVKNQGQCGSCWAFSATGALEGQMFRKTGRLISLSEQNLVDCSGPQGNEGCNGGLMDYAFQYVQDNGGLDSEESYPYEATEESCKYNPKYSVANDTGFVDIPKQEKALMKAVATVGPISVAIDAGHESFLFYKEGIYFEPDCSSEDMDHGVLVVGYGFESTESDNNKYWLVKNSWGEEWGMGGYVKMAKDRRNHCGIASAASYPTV

Pro-cathepsin H = target: T7, Pro-cathepsin H (Homo sapiens, UniProt P09668); assay: Reversible competitive inhibition of human cathepsin H using fluorogenic AMC-derived peptide substrate assessed as reduction in residual activity preincubated for 30 mins followed by substrate addition; conditions: read-out: Ki
T7 sequence (P09668 whole entry): T3 sequence (whole entry)

Cathepsin S [19] = target: T5, Cathepsin S; assay: Inhibition of human cathepsin S using fluorogenic AMC-derived peptide substrate assessed as reduction in residual activity preincubated for 30 mins followed by substrate addition
Target sequence in this assay (P25774 115-331 limits assumed): as the sequence (P25774 115-331 limits assumed) above

Cathepsin K [20] = target: T6, Cathepsin K; assay: Inhibition of human cathepsin K

- Activity [1]: < 0.5%
- Activity [2]: < 0.5%
SMILES: CCCNC(=O)[C@H]1O[C@@H]1C(=O)N[C@H](C(=O)N1CCC[C@H]1C(=O)O)[C@@H](C)CC

- inhibition (Trypsin (Homo sapiens)): inactive
- inhibition (Homo sapiens): inactive
- inhibition [3]: inactive
- inhibition [4]: inactive
- inhibition [5]: inactive
- inhibition [6]: Active
- inhibition [7]: Active
- inhibition [8]: Active
- inhibition (Procathepsin L [9]): Active
- inhibition (Cathepsin S [10]): Active
- inhibition (Cathepsin S [11]): Active
- inhibition [12]: Active
- inhibition (Cathepsin S [13]): inactive
- inhibition [14]: inactive
- pKi (Cathepsin S [15]): 7.59
- pKi (Cathepsin S [16]): 7.77
- pKi (Cathepsin K [17]): 8.52
- pKi (Procathepsin L [18]): 8.30
- pKi (Pro-cathepsin H): 5.15
- inhibition (Cathepsin S [19]): Active
SMILES: CSCC[C@H](NC(=O)[C@@H]1CCCN1C(=O)[C@H](Cc1c[nH]cn1)NC(=O)[C@H](Cc1c[nH]c2ccccc12)NC(=O)[C@H](CCCNC(=N)N)NC(=O)CNC(C)=O)C(=O)NNC(=O)N[C@@H](C)C(=O)N1CCC[C@H]1C(=O)N[C@@H](Cc1c[nH]c2ccccc12)C(=O)N[C@@H](CCC(=O)O)C(=O)N[C@H](C)C(=O)N[C@H](CCCNC(=N)N)C(N)=O

- pKi (Cathepsin K [20]): 9.74
SMILES: CC(C)(F)C[C@H](N[C@@H](c1ccc(-c2ccc(S(C)(=O)=O)cc2)cc1)C(F)(F)F)C(=O)NC1(C#N)CC1 [ODANACATIB]
